From ChEMBL document CHEMBL1255410, “Activity of the investigational fluoroquinolone finafloxacin against ciprofloxacin-sensitive and -resistant Acinetobacter baumannii isolates” (2010)
Converted amounts (≈) assume the structure as drawn.

What was measured:
Acinetobacter baumannii [1] = test: Antimicrobial activity against Acinetobacter baumannii isolate 15 at pH 5.8; format: functional
How it was run: (§1)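 MIC by agar dilution on Mueller-Hinton agar acidified to pH 5.8 with HCl before antibiotic-containing plates were poured. Agar pH was rechecked once the agar had solidified. Isolates had characterized gyrA/parC genes. Plates for both drugs were made the same day from fresh media, and MICs were read in parallel with the standard-pH set.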

Acinetobacter baumannii [2] = test: Antimicrobial activity against Acinetobacter baumannii isolate 20 harboring GyrA Ser83-Leu mutation at pH 5.8; format: functional; how it was run: as §1
Acinetobacter baumannii [3] = test: Antimicrobial activity against Acinetobacter baumannii isolate 54 harboring GyrA Ser83-Leu and ParC Ser80-Leu mutation at pH 7.2; format: functional
How it was run: (§2)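 Agar dilution MIC on Mueller-Hinton agar. For the acidic condition, HCl was added to bring the agar to pH 5.8 before pouring the antibiotic plates, and the pH was checked after the agar set. The standard condition was pH 7.2. Both drugs' plates were made the same day from fresh medium, and MICs were read at the same time.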

Acinetobacter baumannii [4] = test: Antimicrobial activity against Acinetobacter baumannii isolate 3 at pH 5.8; format: functional; how it was run: as §1
Acinetobacter baumannii [5] = test: Antimicrobial activity against Acinetobacter baumannii isolate 39 harboring GyrA Ser83-Leu mutation at pH 5.8; format: functional; how it was run: as §2
Acinetobacter baumannii [6] = test: Antimicrobial activity against Acinetobacter baumannii isolate 5 at pH 7.2; format: functional; how it was run: as §2
Acinetobacter baumannii [7] = test: Antimicrobial activity against Acinetobacter baumannii isolate 65 harboring GyrA Ser83-Leu and ParC Ser80-Leu mutation at pH 5.8; format: functional
How it was run: (§3)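 Agar dilution MIC on Mueller-Hinton agar acidified to pH 5.8 with HCl before the antibiotic-containing plates were poured. Agar pH was checked after solidifying. Plates were made the same day from fresh medium. Both fluoroquinolones were tested simultaneously against A. baumannii isolates with characterized gyrA/parC genes. MICs are in μg/ml.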

Acinetobacter baumannii [8] = test: Antimicrobial activity against Acinetobacter baumannii isolate 11 at pH 7.2; format: functional
How it was run: (§4)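 MIC by agar dilution on Mueller-Hinton agar under standard conditions (pH 7.2), against isolates with characterized gyrA/parC genes. Agar pH was checked after solidifying. Plates for both drugs were prepared the same day from freshly made media, and MICs were determined simultaneously with the pH 5.8 set.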

Acinetobacter baumannii [9] = test: Antimicrobial activity against Acinetobacter baumannii isolate 49 harboring GyrA Ser83-Leu and ParC Ser80-Leu mutation at pH 5.8; format: functional; how it was run: as §2
Acinetobacter baumannii [10] = test: Antimicrobial activity against adeB overexpressing Acinetobacter baumannii isolate 67 harboring GyrA Ser83-Leu and ParC Ser80-Leu mutation at pH 5.8; format: functional; how it was run: as §3
Acinetobacter baumannii [11] = test: Antimicrobial activity against Acinetobacter baumannii isolate 32 harboring GyrA Ser83-Leu mutation at pH 7.2; format: functional; how it was run: as §2
Acinetobacter baumannii [12] = test: Antimicrobial activity against Acinetobacter baumannii isolate 37 harboring GyrA Ser83-Leu mutation at pH 7.2; format: functional; how it was run: as §2
Acinetobacter baumannii [13] = test: Antimicrobial activity against Acinetobacter baumannii isolate 6 at pH 7.2; format: functional
How it was run: (§5)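 Agar dilution MIC on Mueller-Hinton agar under standard conditions (pH 7.2). Antibiotic-containing plates were made the same day from freshly prepared medium. Agar pH was checked after solidifying. Both fluoroquinolones were tested simultaneously against A. baumannii isolates with characterized gyrA/parC genes. MICs are in μg/ml.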

Acinetobacter baumannii [14] = test: Antimicrobial activity against Acinetobacter baumannii isolate 15 at pH 7.2; format: functional; how it was run: as §4
Acinetobacter baumannii [15] = test: Antimicrobial activity against Acinetobacter baumannii isolate 55 harboring GyrA Ser83-Leu and ParC Ser80-Leu mutation at pH 7.2; format: functional; how it was run: as §5
Acinetobacter baumannii [16] = test: Antimicrobial activity against Acinetobacter baumannii isolate 48 harboring GyrA Ser83-Leu and ParC Ser80-Leu mutation at pH 5.8; format: functional; how it was run: as §2
Acinetobacter baumannii [17] = test: Antimicrobial activity against Acinetobacter baumannii isolate 26 harboring GyrA Ser83-Leu mutation at pH 5.8; format: functional; how it was run: as §1
Acinetobacter baumannii [18] = test: Antimicrobial activity against Acinetobacter baumannii isolate 39 harboring GyrA Ser83-Leu mutation at pH 7.2; format: functional; how it was run: as §2
Acinetobacter baumannii [19] = test: Antimicrobial activity against Acinetobacter baumannii isolate 44 harboring GyrA Ser83-Leu and ParC Glu84-Lys mutation at pH 7.2; format: functional; how it was run: as §2
Acinetobacter baumannii [20] = test: Antimicrobial activity against Acinetobacter baumannii isolate 64 harboring GyrA Ser83-Leu and ParC Ser80-Leu mutation at pH 5.8; format: functional; how it was run: as §3
Acinetobacter baumannii [21] = test: Antimicrobial activity against Acinetobacter baumannii isolate 61 harboring GyrA Ser83-Leu and ParC Ser80-Leu mutation at pH 7.2; format: functional; how it was run: as §5
Acinetobacter baumannii [22] = test: Antimicrobial activity against Acinetobacter baumannii isolate 66 harboring GyrA Ser83-Leu mutation at pH 7.2; format: functional; how it was run: as §5
Acinetobacter baumannii [23] = test: Antimicrobial activity against Acinetobacter baumannii isolate 55 harboring GyrA Ser83-Leu and ParC Ser80-Leu mutation at pH 5.8; format: functional; how it was run: as §2
Acinetobacter baumannii [24] = test: Antimicrobial activity against Acinetobacter baumannii isolate 59 harboring GyrA Ser83-Leu and ParC Glu84-Lys mutation at pH 7.2; format: functional; how it was run: as §5
Acinetobacter baumannii [25] = test: Antimicrobial activity against Acinetobacter baumannii isolate 42 harboring GyrA Ser83-Leu mutation at pH 5.8; format: functional; how it was run: as §2
Acinetobacter baumannii [26] = test: Antimicrobial activity against Acinetobacter baumannii isolate 60 harboring GyrA Ser83-Leu and ParC Ser80-Leu mutation at pH 5.8
Acinetobacter baumannii [27] = test: Antimicrobial activity against Acinetobacter baumannii isolate 25 harboring GyrA Ser83-Leu mutation at pH 7.2; format: functional; how it was run: as §4
Acinetobacter baumannii [28] = test: Antimicrobial activity against Acinetobacter baumannii isolate 10 at pH 7.2; format: functional; how it was run: as §4
Acinetobacter baumannii [29] = test: Antimicrobial activity against Acinetobacter baumannii isolate 22 harboring GyrA Ser83-Leu mutation at pH 5.8; format: functional; how it was run: as §1
Acinetobacter baumannii [30] = test: Antimicrobial activity against Acinetobacter baumannii isolate 17 at pH 7.2; format: functional; how it was run: as §4
Acinetobacter baumannii [31] = test: Antimicrobial activity against Acinetobacter baumannii isolate 51 harboring GyrA Ser83-Leu and ParC Ser80-Leu mutation at pH 7.2; format: functional; how it was run: as §2
Acinetobacter baumannii [32] = test: Antimicrobial activity against Acinetobacter baumannii isolate 17 at pH 5.8; format: functional; how it was run: as §1
Acinetobacter baumannii [33] = test: Antimicrobial activity against Acinetobacter baumannii isolate 23 harboring GyrA Glu87-Gly mutation at pH 5.8; format: functional; how it was run: as §1
Acinetobacter baumannii [34] = test: Antimicrobial activity against Acinetobacter baumannii isolate 18 at pH 7.2; format: functional; how it was run: as §4
Acinetobacter baumannii [35] = test: Antimicrobial activity against Acinetobacter baumannii isolate 4 at pH 7.2; format: functional; how it was run: as §2
Acinetobacter baumannii [36] = test: Antimicrobial activity against Acinetobacter baumannii isolate 29 harboring GyrA Ser83-Leu mutation at pH 5.8; format: functional; how it was run: as §1
Acinetobacter baumannii [37] = test: Antimicrobial activity against Acinetobacter baumannii isolate 58 harboring GyrA Ser83-Leu and ParC Ser80-Leu mutation at pH 5.8; format: functional; how it was run: as §3
Acinetobacter baumannii [38] = test: Antimicrobial activity against Acinetobacter baumannii isolate 35 harboring GyrA Ser83-Leu mutation at pH 7.2; format: functional; how it was run: as §2
Acinetobacter baumannii [39] = test: Antimicrobial activity against Acinetobacter baumannii isolate 13 at pH 5.8; format: functional; how it was run: as §1
Acinetobacter baumannii [40] = test: Antimicrobial activity against Acinetobacter baumannii isolate 38 harboring GyrA Ser83-Leu mutation at pH 7.2; format: functional; how it was run: as §2
Acinetobacter baumannii [41] = test: Antimicrobial activity against Acinetobacter baumannii isolate 12 at pH 7.2; format: functional; how it was run: as §4

Question: O=C(O)c1cn(C2CC2)c2cc(N3CCNCC3)c(F)cc2c1=O [CIPROFLOXACIN] was tested. Which MIC (Acinetobacter baumannii [1]) did it give?
Answer: Its MIC is 4 µg/mL (≈ 12.1 µM).

Question: And the MIC (Acinetobacter baumannii [2])?
Answer: Its MIC is 4 µg/mL (≈ 12.1 µM).

Question: And the MIC (Acinetobacter baumannii [3])?
Answer: The MIC was 128 µg/mL (≈ 386 µM).

Question: And the MIC (Acinetobacter baumannii [4])?
Answer: Its MIC is 2 µg/mL (≈ 6.04 µM).

Question: And the MIC (Acinetobacter baumannii [5])?
Answer: Its MIC is over 128 µg/mL.

Question: What about the MIC (Acinetobacter baumannii [6]) of the same molecule?
Answer: The MIC was 0.12 µg/mL (≈ 0.362 µM).

Question: And the MIC (Acinetobacter baumannii [7])?
Answer: Its MIC is over 128 µg/mL.

Question: What about the MIC (Acinetobacter baumannii [8]) of the same molecule?
Answer: Its MIC is 0.25 µg/mL (≈ 0.754 µM).

Question: And the MIC (Acinetobacter baumannii [9])?
Answer: The MIC was over 128 µg/mL.

Question: And the MIC (Acinetobacter baumannii [10])?
Answer: The MIC was over 128 µg/mL.

Question: And the MIC (Acinetobacter baumannii [11])?
Answer: The MIC was 16 µg/mL (≈ 48.3 µM).

Question: What about the MIC (Acinetobacter baumannii [12]) of the same molecule?
Answer: Its MIC is 16 µg/mL (≈ 48.3 µM).

Question: What about the MIC (Acinetobacter baumannii [13]) of the same molecule?
Answer: The MIC was 0.12 µg/mL (≈ 0.362 µM).

Question: And the MIC (Acinetobacter baumannii [14])?
Answer: Its MIC is 1 µg/mL (≈ 3.02 µM).

Question: What about the MIC (Acinetobacter baumannii [15]) of the same molecule?
Answer: The MIC was 128 µg/mL (≈ 386 µM).

Question: What about the MIC (Acinetobacter baumannii [16]) of the same molecule?
Answer: Its MIC is over 128 µg/mL.

Question: And the MIC (Acinetobacter baumannii [17])?
Answer: Its MIC is 32 µg/mL (≈ 96.6 µM).

Question: What about the MIC (Acinetobacter baumannii [18]) of the same molecule?
Answer: Its MIC is 16 µg/mL (≈ 48.3 µM).

Question: What about the MIC (Acinetobacter baumannii [19]) of the same molecule?
Answer: The MIC was 32 µg/mL (≈ 96.6 µM).

Question: What about the MIC (Acinetobacter baumannii [20]) of the same molecule?
Answer: Its MIC is over 128 µg/mL.

Question: And the MIC (Acinetobacter baumannii [21])?
Answer: The MIC was 128 µg/mL (≈ 386 µM).

Question: What about the MIC (Acinetobacter baumannii [22]) of the same molecule?
Answer: Its MIC is 32 µg/mL (≈ 96.6 µM).

Question: What about the MIC (Acinetobacter baumannii [23]) of the same molecule?
Answer: Its MIC is over 128 µg/mL.

Question: And the MIC (Acinetobacter baumannii [24])?
Answer: Its MIC is 128 µg/mL (≈ 386 µM).

Question: And the MIC (Acinetobacter baumannii [25])?
Answer: Its MIC is over 128 µg/mL.

Question: And the MIC (Acinetobacter baumannii [26])?
Answer: The MIC was over 128 µg/mL.

Question: What about the MIC (Acinetobacter baumannii [27]) of the same molecule?
Answer: Its MIC is 4 µg/mL (≈ 12.1 µM).

Question: And the MIC (Acinetobacter baumannii [28])?
Answer: Its MIC is 0.25 µg/mL (≈ 0.754 µM).

Question: And the MIC (Acinetobacter baumannii [29])?
Answer: The MIC was 32 µg/mL (≈ 96.6 µM).

Question: And the MIC (Acinetobacter baumannii [30])?
Answer: The MIC was 1 µg/mL (≈ 3.02 µM).

Question: What about the MIC (Acinetobacter baumannii [31]) of the same molecule?
Answer: Its MIC is 128 µg/mL (≈ 386 µM).

Question: And the MIC (Acinetobacter baumannii [32])?
Answer: The MIC was 4 µg/mL (≈ 12.1 µM).

Question: What about the MIC (Acinetobacter baumannii [33]) of the same molecule?
Answer: The MIC was 32 µg/mL (≈ 96.6 µM).

Question: What about the MIC (Acinetobacter baumannii [34]) of the same molecule?
Answer: The MIC was 1 µg/mL (≈ 3.02 µM).

Question: What about the MIC (Acinetobacter baumannii [35]) of the same molecule?
Answer: Its MIC is 0.12 µg/mL (≈ 0.362 µM).

Question: What about the MIC (Acinetobacter baumannii [36]) of the same molecule?
Answer: Its MIC is 32 µg/mL (≈ 96.6 µM).

Question: And the MIC (Acinetobacter baumannii [37])?
Answer: Its MIC is over 128 µg/mL.

Question: What about the MIC (Acinetobacter baumannii [38]) of the same molecule?
Answer: Its MIC is 8 µg/mL (≈ 24.1 µM).

Question: And the MIC (Acinetobacter baumannii [39])?
Answer: The MIC was 4 µg/mL (≈ 12.1 µM).

Question: And the MIC (Acinetobacter baumannii [40])?
Answer: The MIC was 32 µg/mL (≈ 96.6 µM).

Question: What about the MIC (Acinetobacter baumannii [41]) of the same molecule?
Answer: Its MIC is 0.5 µg/mL (≈ 1.51 µM).
